This is an account of results in ChEMBL document CHEMBL4513216, “Probing the Open Global Health Chemical Diversity Library for Multistage-Active Starting Points for Next-Generation Antimalarials” (ACS Infect Dis, 2020).

The nature of this series: Toxicity liver stage against HepG2, at 10uM. It counts as cell-based. Also on record: test concentration 10 uM, cell line HepG2-A16-CD81EGFP. The following applies: human, HepG2-A16-CD81EGFP cells; read-out: INHIBITION
Put shortly: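 Uninfected HepG2-A16-CD81EGFP cells, 3 × 10^3 per well, 1536-well, plated on prespotted compound at 10 μM final, parasite-free screening media added to match infected plates; puromycin 10 μM positive, DMSO 0.5% negative; run in parallel with 48 h PbLuc assay at 37 °C, 5% CO2; viability by CellTiter-Glo luminescence, normalized to controls.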
In the case of `CC1=C(c2ccc(C)cc2)S(=O)(=O)N=C1N1CCc2ccccc21`, the cytotoxicity at 10 µM is -7.12%.

Turning to `O=C(NC[C@H]1C[C@@H]2CCN1C[C@@H]2CN1CCOCC1)Nc1ccsc1`, the cytotoxicity at 10 µM is 1.03%.

As to `Cc1cc(N(C)C)nc(C2(C)CCCN2C(=O)c2ccccc2)n1` (stereo not drawn), the cytotoxicity at 10 µM is -27.4%.

Regarding `COCCCN1CCC(NC2CSCCc3ccccc32)CC1` (stereo not drawn), the cytotoxicity at 10 µM is -3.32%.

As to `CNC(=O)C1(CCCc2ccccn2)CCN1Cc1coc(C)n1` (stereo not drawn), the cytotoxicity at 10 µM came to 19.7%.

For `CN(CCc1cnn(C)c1)C(=O)Cn1c(=O)[nH]c2ccccc21`, the cytotoxicity at 10 µM amounted to 4.5%.

Turning to `CCN(CC)C1CCN(c2nccc(C3CCCC3)n2)C1` (stereo not drawn), the cytotoxicity at 10 µM is -12.7%.

Consider `O=C(NC1CC1)N1CCc2ccc(=O)n(CCN3CCCC3)c2CC1`, for which the cytotoxicity at 10 µM was -0.603%.

For the molecule `O=C(COC1CCCC1)NCCCn1nc2ccccn2c1=O`, the cytotoxicity at 10 µM was found to be 5.78%.

With `O=C(Cc1cnc(-c2c(Cl)cccc2Cl)s1)N1CCOCC1`, the cytotoxicity at 10 µM is 3.29%.

For the molecule `CC(C)CC(CNC(=O)c1cccnc1Oc1cccnc1)N(C)C` (stereo not drawn), the cytotoxicity at 10 µM came out at 1.44%.

For the molecule `O=C(O)C1CCN(c2ccc(Sc3ccc(Br)cc3)nn2)CC1`, the cytotoxicity at 10 µM worked out at 9.14%.

Take `CCN1CCN(Cc2nc(C)no2)CC1`: the cytotoxicity at 10 µM was 0.978%.

For the molecule `Cc1nnc(C2Cc3ccccc3CN2Cc2c(C)noc2C)o1` (stereo not drawn), the cytotoxicity at 10 µM is -13.7%.

With `Cc1ccccc1C(=O)N1CC[C@@H](N2CCC(O)CC2)[C@H](O)C1`, the cytotoxicity at 10 µM was determined as 2.94%.

On to `CC(C)(C)n1ncc(NCC(O)c2ccccc2)c(Cl)c1=O` (stereo not drawn), for which the cytotoxicity at 10 µM came out at 46.6%.

As for `CN(CCNS(C)(=O)=O)C(=O)c1ccc(Cl)c(Cl)c1`, the cytotoxicity at 10 µM is -52.4%.

As for `CCn1ccnc1SCCn1cnc2ccsc2c1=O`, the cytotoxicity at 10 µM was -2.9%.

Regarding `CN(C)Cc1ccc(N2CCN(CCOCC(F)(F)F)CC2)nc1`, the cytotoxicity at 10 µM came out at 1.25%.

In the case of `O=C(NC1CC2(CCN(CCO)CC2)Oc2ccccc21)c1csnn1` (stereo not drawn), the cytotoxicity at 10 µM was -101%.

Take `COCCC(=O)N1CCC2(CN(Cc3ccc(OC)c(F)c3)C2)C1`: the cytotoxicity at 10 µM is -10.4%.

As for `COC(C)C(=O)Nc1cc(C(=O)N2CCSCC2)ccc1C` (stereo not drawn), the cytotoxicity at 10 µM was determined as 6.83%.

For `Cn1nccc1-c1ccc2nc(C3CCN(CC4CC4)CC3)nn2c1`, the cytotoxicity at 10 µM is 5.85%.

`COC(=O)c1ncccc1N1CCC(C(O)c2ccccc2)CC1` (stereo not drawn): the cytotoxicity at 10 µM was -4.11%.

Consider `COc1cc(CO)c(OC)c2c1OCO2`, for which the cytotoxicity at 10 µM is -2.93%.

For the molecule `CN(Cc1coc(-c2ccccc2)n1)C1CCCN(c2cccnn2)C1` (stereo not drawn), the cytotoxicity at 10 µM is -14%.

As for `Cc1cncc(C2CCCN2CCO)n1` (stereo not drawn), the cytotoxicity at 10 µM was -3.14%.

On to `Cc1nc(N)nc(C)c1Cc1nc(C2CC2)n[nH]1`, for which the cytotoxicity at 10 µM is -9.44%.

With `Cc1nc(CNC(=O)NCC(O)c2ccccc2)cs1` (stereo not drawn), the cytotoxicity at 10 µM was 0.682%.

As to `Cc1nccn1CCC1CCCCN1Cc1ccc(N(C)C)nc1` (stereo not drawn), the cytotoxicity at 10 µM amounted to 21.3%.

`Cc1cnc(C(=O)N2CCCN(Cc3csc(C)n3)CC2)cn1`: the cytotoxicity at 10 µM was -16%.

As for `c1csc(-c2nc(CN3CCN(c4cnccn4)CC3)co2)c1`, the cytotoxicity at 10 µM was -5.67%.

With `COc1ccccc1OC1CCN(c2nc(N)nc3[nH]cnc23)CC1`, the cytotoxicity at 10 µM turned out to be 2.94%.

As for `CS(=O)(=O)c1cc(Cl)cnc1C1CCN(C(=O)C2CCOCC2)CC1`, the cytotoxicity at 10 µM is 4.07%.

On to `CO[C@H]1CCN(C(=O)Cc2ccc(F)cc2)[C@H]1Cc1ccncc1`, for which the cytotoxicity at 10 µM came to 5.55%.

With `Cc1c(CN(C)C(=O)c2ccnn2C)cnn1C`, the cytotoxicity at 10 µM is -5.33%.

Regarding `Cc1cc(-c2nn3c(C4CC4)nnc3s2)on1`, the cytotoxicity at 10 µM was -2.37%.

`COc1coc(C(=O)Nc2ccncc2)cc1=O`: the cytotoxicity at 10 µM is -14.4%.

For `CCN(C(=O)NCc1ccccc1OC(F)F)C(C)c1cccnc1` (stereo not drawn), the cytotoxicity at 10 µM is -2.28%.

Take `N#Cc1ccnc(N2CCN(C3CCOC3=O)CC2)c1` (stereo not drawn): the cytotoxicity at 10 µM is -1.98%.

Regarding `CC(C)n1nnnc1-c1ccc(NC(=O)N(C)CCN(C)C)cc1F`, the cytotoxicity at 10 µM was -2.71%.

As for `Cc1ccc(C(=O)O)c(N2Cc3cnc(C(C)(C)C)nc3C2)n1`, the cytotoxicity at 10 µM worked out at 5.67%.

As to `c1cn(CC2CCOCC2)c(-c2cc(CN3CCCC3)cs2)n1`, the cytotoxicity at 10 µM was -2.96%.

For the molecule `Cc1cccc(OC2CCN(S(=O)(=O)Cc3cccc(F)c3)CC2)n1`, the cytotoxicity at 10 µM is -7.79%.

For the molecule `COCC(=O)N(C)Cc1cccc(Cl)c1`, the cytotoxicity at 10 µM was -10.8%.

For the molecule `CC(C)N(CC(=O)Nc1cccc(C(=O)N(C)C)c1)C1CC1`, the cytotoxicity at 10 µM was -4.81%.

`Cc1cc(F)ccc1N1CCCC(NC2CCSCC2)C1=O` (stereo not drawn): the cytotoxicity at 10 µM worked out at 1.07%.

`CCOc1ccccc1C(CC(=O)Nc1ncc(C)s1)NC(C)=O` (stereo not drawn): the cytotoxicity at 10 µM was -15.3%.

For the molecule `N#CCCCS(=O)(=O)NC1(c2cccc(Br)c2)CC1`, the cytotoxicity at 10 µM is 2.99%.

Turning to `CCc1ccc(NC(C(N)=O)c2ccc(F)cc2)cc1` (stereo not drawn), the cytotoxicity at 10 µM stood at 2.27%.

As for `CN(C)[C@@H]1CCN(S(=O)(=O)c2cn(C)cn2)[C@H]1Cc1cccnc1`, the cytotoxicity at 10 µM amounted to 9.79%.

`CC(=O)N1CCC2(CC1)CN(C(=O)c1ccc3c(c1)OCO3)C2`: the cytotoxicity at 10 µM is 6.71%.

For the molecule `Cc1cccc(CN2C(=O)CCC23CCN(Cc2nccn2C)CC3)n1`, the cytotoxicity at 10 µM stood at 5.47%.

`O=C(c1cccc(CNS(=O)(=O)c2ccccc2F)c1)N1CCCC1`: the cytotoxicity at 10 µM is -0.0481%.

Turning to `O=C(c1ccc2c(c1)OCCCO2)N1CCCC(n2cccn2)C1` (stereo not drawn), the cytotoxicity at 10 µM is -15.6%.

As to `Cc1nc(C(F)(F)F)nc(N2CCC3(CC2)CC(C(=O)O)N(C)C3)c1C` (stereo not drawn), the cytotoxicity at 10 µM was -4.14%.

Regarding `Cc1cc(C(=O)NC2CCCc3c2cnn3-c2cccc(C)c2C)[nH]n1` (stereo not drawn), the cytotoxicity at 10 µM came out at 51.4%.

As for `COCCN1CC[C@@H]2O[C@@H](COCC(=O)N3CCCC3)CC[C@@H]21`, the cytotoxicity at 10 µM is -18.1%.

For `CCSc1nnc(N(CCC#N)CCC#N)s1`, the cytotoxicity at 10 µM amounted to 4.91%.

On to `CC(C)(C)c1cn(C2CCN(C3CCSC3)CC2)nn1` (stereo not drawn), for which the cytotoxicity at 10 µM is -3.99%.

On to `CCN(C)C(=O)CN1CCC(c2cc(N3CCOCC3)nc(C)n2)CC1`, for which the cytotoxicity at 10 µM is -2.02%.

`CC(=O)NC(Cc1c[nH]c2cc(F)ccc12)C(=O)Nc1cnn(C)c1` (stereo not drawn): the cytotoxicity at 10 µM was 13.9%.

`COCC(C)NCc1ccc2[nH]c(C)c(C)c2c1` (stereo not drawn): the cytotoxicity at 10 µM is -3.06%.

`Clc1ccc(CN2CCCC2Cn2cncn2)c2ncccc12` (stereo not drawn): the cytotoxicity at 10 µM is -9.66%.

Take `Cc1ccc(F)cc1S(=O)(=O)N(C)CC(N)=O`: the cytotoxicity at 10 µM was -12.6%.

Take `CN(Cc1ccco1)C(=O)C1CCCc2ccccc21` (stereo not drawn): the cytotoxicity at 10 µM came out at 3.68%.

`O=C(Cc1ccc(F)cc1)NCCNS(=O)(=O)C1CCCC1`: the cytotoxicity at 10 µM turned out to be 9.31%.

For `CN(C)c1ncnc2c1CCN(CC1CCCC1)CC2`, the cytotoxicity at 10 µM was 1.03%.

In the case of `COCC(=O)N1CCN(C)c2ncccc2C1`, the cytotoxicity at 10 µM was -3.1%.

Turning to `NC(=O)COc1ccc(C(=O)N2CCCC(n3ccnc3)C2)cc1` (stereo not drawn), the cytotoxicity at 10 µM was -13%.

With `O=C(CCCn1ccnc1)N1CCC2(CC1)[C@H](O)C[C@@H]2OCCO`, the cytotoxicity at 10 µM stood at 3.31%.

With `CCN1CCC2(CC1)CC(COC)N(Cc1csc(C)n1)C2` (stereo not drawn), the cytotoxicity at 10 µM amounted to 6.68%.

As for `COc1c(CNC2CCOc3ccccc32)c(C(C)C)nn1C` (stereo not drawn), the cytotoxicity at 10 µM was -0.169%.
